Measurements from ChEMBL document CHEMBL1795208 (J Med Chem, 2011).
Calls of active or inactive are those of the source. No cut-off for these calls is given here.

Tests used:
SK-BR-3 [1] = assay: Antiproliferative activity against human SKBR3 cells expressing HER2 after 72 hrs by MTS/PMS assay; format: functional, cell-based; settings: SK-BR-3, 72 h
How it was run: (§1)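 Cells kept in Advanced DMEM/F12 (1:1) with non-essential amino acids, 2 mM L-glutamine, penicillin, streptomycin and 10% FBS at 37 °C, 5% CO2. Seeded at 2000/well, attached overnight. Compound added in DMSO across a concentration range (1% DMSO final) for 72 h. Viable cells read by MTS/PMS and normalized to 1% DMSO controls (100%). IC50 taken from separate triplicate experiments.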

MCF7 = assay: Antiproliferative activity against human MCF7 cells expressing estrogen receptor after 72 hrs by MTS/PMS assay; format: functional, cell-based; settings: MCF7, 72 h; how it was run: as §1
[2] = Antiproliferative activity against human androgen-independent PC3MM2 cells after 72 hrs by MTS/PMS assay; format: functional, cell-based; settings: PC3MM2, 72 h; how it was run: as §1
[3] = biological target: T1, Heat shock protein HSP90 (Homo sapiens) (UniProt P07900+P08238); assay: Inhibition of Hsp90 in human MCF7 cells assessed as Her2 degradation after 24 hrs by Western blot analysis; format: cell-based
How it was run: (§2)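 MCF-7 cells grown as for proliferation and treated with compound at various concentrations, GDA, or DMSO vehicle (1% DMSO final) for 24 h. Lysed in RIPA with 1 mM PMSF, 2 mM orthovanadate and protease inhibitors on ice for 1 h, then clarified at 14000g. Protein measured by BCA. 20 µg run reducing, transferred to nitrocellulose and probed with specific antibodies.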

[4] = biological target: T1, Heat shock protein HSP90 (Homo sapiens); assay: Inhibition of Hsp90 in human MCF7 cells assessed as Akt degradation after 24 hrs by Western blot analysis; format: cell-based; how it was run: as §2
[5] = biological target: T1, Heat shock protein HSP90 (Homo sapiens); assay: Inhibition of Hsp90 in human MCF7 cells assessed as Raf1 degradation after 24 hrs by Western blot analysis; format: cell-based; how it was run: as §2
[6] = biological target: T1, Heat shock protein HSP90 (Homo sapiens); assay: Inhibition of Hsp90 in human MCF7 cells assessed as Her2 degradation at IC50 concentration after 24 hrs by Western blot analysis; format: cell-based
[7] = biological target: T1, Heat shock protein HSP90 (Homo sapiens); assay: Inhibition of Hsp90 in human MCF7 cells assessed as Akt degradation at IC50 concentration after 24 hrs by Western blot analysis; format: cell-based
[8] = biological target: T1, Heat shock protein HSP90 (Homo sapiens); assay: Inhibition of Hsp90 in human MCF7 cells assessed as Raf1 degradation at IC50 concentration after 24 hrs by Western blot analysis; format: cell-based
SK-BR-3 [9] = assay: Ratio of novobiocin IC50 to compound IC50 for human SKBR3 cells expressing HER2; format: functional

Row | SMILES | IC50 (SK-BR-3 [1]) [nM] | IC50 (MCF7) [nM] | IC50 [2] [nM] | inhibition [3] | inhibition [4] | inhibition [5] | inhibition [6] | inhibition [7] | inhibition [8] | Ratio IC50 (SK-BR-3 [9])
1 | COc1cc2cc(NC(=O)c3ccc(OC(C)=O)c(CC=C(C)C)c3)c(=O)oc2c(C)c1OCCCN(C)C | 360 | 700 | 1460 | Dose-dependent effect | Dose-dependent effect | Dose-dependent effect | Active | Active | Active | 
2 | COc1cc2cc(NC(=O)c3ccc(O)c(CC=C(C)C)c3)c(=O)oc2c(C)c1OC1CCN(C)CC1 | 420 | 540 | 2260 | Dose-dependent effect | Dose-dependent effect | Dose-dependent effect | Active | Active | Active | 
3 | COc1cccc(-c2cc(C(=O)Nc3cc4cc(OC)c(O[C@@H]5OC[C@@H]6OC(=O)O[C@H]56)c(C)c4oc3=O)ccc2OC)c1 |  |  |  |  |  |  |  |  |  | 500
4 | COc1cccc(-c2cc(C(=O)Nc3cc4ccc(O[C@H]5OCC[C@@H](O)[C@H]5O)c(OC)c4oc3=O)ccc2OC)c1 | 11100 | 10800 |  |  |  |  |  |  |  | 500
